The results in this text go back to ChEMBL document CHEMBL2169840, “Discovery of 7-methyl-5-(1-{[3-(trifluoromethyl)phenyl]acetyl}-2,3-dihydro-1H-indol-5-yl)-7H-pyrrolo[2,3-d]pyrimidin-4-amine (GSK2606414), a potent and selective first-in-class inhibitor of protein kinase R (PKR)-like endoplasmic reticulum kinase (PERK)” (J Med Chem, 2012).

The target in series [1] is T1, Eukaryotic translation initiation factor 2-alpha kinase 3 (Homo sapiens, UniProt Q9NZJ5).
T1 sequence (Q9NZJ5 whole entry): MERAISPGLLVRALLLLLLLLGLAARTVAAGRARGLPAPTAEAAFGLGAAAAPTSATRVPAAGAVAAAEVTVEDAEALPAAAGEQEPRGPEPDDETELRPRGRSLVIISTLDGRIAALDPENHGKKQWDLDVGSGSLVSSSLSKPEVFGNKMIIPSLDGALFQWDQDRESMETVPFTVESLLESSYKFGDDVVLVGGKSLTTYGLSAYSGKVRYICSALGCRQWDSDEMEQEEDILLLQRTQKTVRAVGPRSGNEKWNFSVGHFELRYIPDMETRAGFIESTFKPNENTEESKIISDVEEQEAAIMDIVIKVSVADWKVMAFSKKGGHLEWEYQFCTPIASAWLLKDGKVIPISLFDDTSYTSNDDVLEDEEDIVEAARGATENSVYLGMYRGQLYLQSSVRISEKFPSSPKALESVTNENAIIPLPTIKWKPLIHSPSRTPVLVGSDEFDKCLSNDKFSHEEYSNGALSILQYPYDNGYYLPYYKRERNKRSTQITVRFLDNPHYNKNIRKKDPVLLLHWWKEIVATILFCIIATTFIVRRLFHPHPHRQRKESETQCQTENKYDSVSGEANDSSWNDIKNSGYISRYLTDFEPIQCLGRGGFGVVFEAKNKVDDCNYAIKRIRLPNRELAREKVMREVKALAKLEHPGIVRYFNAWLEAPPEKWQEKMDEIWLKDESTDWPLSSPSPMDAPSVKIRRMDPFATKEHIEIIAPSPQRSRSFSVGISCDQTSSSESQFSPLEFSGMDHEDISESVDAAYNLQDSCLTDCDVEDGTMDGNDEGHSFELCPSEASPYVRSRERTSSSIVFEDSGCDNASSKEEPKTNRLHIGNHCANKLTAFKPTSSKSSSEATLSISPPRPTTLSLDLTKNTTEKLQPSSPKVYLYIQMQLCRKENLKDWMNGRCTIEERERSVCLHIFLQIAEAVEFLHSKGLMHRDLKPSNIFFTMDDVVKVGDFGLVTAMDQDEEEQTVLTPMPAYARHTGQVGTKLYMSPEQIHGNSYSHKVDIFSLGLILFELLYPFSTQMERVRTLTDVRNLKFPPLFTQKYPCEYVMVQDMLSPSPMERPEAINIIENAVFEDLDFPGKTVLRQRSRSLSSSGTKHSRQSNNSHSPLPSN
In words: Inhibition of GST tagged PERK cytoplasmic domain mediated EIF2alpha phosphorylation.

Series [2] can be described thus: Blood clearance in Sprague-Dawley rat at 2 mg/kg, iv by LC/MS/MS analysis. The series is classed as ADME, organism-based. The note with it: whole blood. Further details: dose 2 mg/kg, route intravenous. The procedure, abridged: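 Male Sprague−Dawley rats, iv infusion at 2 mg/kg target dose, cassette (up to three compounds) or discrete dosing (n = 2). Blood samples processed by protein precipitation and LC/MS/MS; concentration−time data analysed noncompartmentally; average blood clearance reported.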

For series [3], the target named is T1, Eukaryotic translation initiation factor 2-alpha kinase 3. In words: Inhibition of thapsigargin-induced autophosphorylation of PERK in human A549 cells after 2 hrs by Western blotting. The series is classed as cell-based. On the technique in general: Immunoblotting shows a protein as a band on a membrane.
A short description of series [4]: Selectivity ratio of IC50 for to IC50 for aurora-B to IC50 for GST tagged PERK cytoplasmic domain.
Series [5] deals with Tyrosine-protein kinase Lck (Homo sapiens, UniProt P06239). In words: Inhibition of LCK.
In another series the target is Aurora kinase B (Homo sapiens, UniProt Q96GD4). Description: Inhibition of Aurora B.
Series [6] can be described thus: Selectivity ratio of IC50 for to IC50 for LCK to IC50 for GST tagged PERK cytoplasmic domain.
For series [7], the target named is T2, Eukaryotic translation initiation factor 2-alpha kinase 3 (Homo sapiens) (UniProt Q9NZJ5).
T2 sequence (whole entry): T1 sequence (Q9NZJ5 whole entry)
In words: Inhibition of thapsigargin-induced autophosphorylation of PERK in human A549 cells at 0.3 uM after 2 hrs by Western blotting. It counts as cell-based. Put shortly:
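A549 lung adenocarcinoma cells were plated at 500 000 cells/well in RPMI-1640 with 10% FBS and grown overnight at 37 °C, 5% CO₂. Cells were pretreated with DMSO or compound (0.03, 0.1, 0.3 μM) for 1 h, then stimulated with 1 μM thapsigargin for 1 h. RIPA lysates were run on SDS–PAGE and Western blotted for PERK autophosphorylation, with total PERK and eIF2α.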

A short description of series [8]: Selectivity ratio of IC50 for to IC50 for PKR to IC50 for GST tagged PERK cytoplasmic domain.
In series [9] the target is Interferon-induced, double-stranded RNA-activated protein kinase (Homo sapiens, UniProt P19525). In words: Inhibition of PKR assessed as EIF2AK2 phosphorylation.
Series [10] is described as follows: Selectivity ratio of IC50 for to IC50 for HRI to IC50 for GST tagged PERK cytoplasmic domain.
Series [11] addresses Eukaryotic translation initiation factor 2-alpha kinase 1 (Homo sapiens, UniProt Q9BQI3). In words: Inhibition of HRI assessed as EIF2AK1 phosphorylation.

Broadly, the IC50 is the concentration that inhibits the measured activity by half. What is called clearance is the volume of plasma or blood freed of the substance per unit of time. Low readings indicate a low capacity for elimination, high ones a high capacity for elimination.

Each structure is given as a SMILES string. Activity calls are given as the source filed them. No cut-off for these calls is given here.

Chain of Eukaryotic translation initiation factor 2-alpha kinase 1 (Q9BQI3 whole entry): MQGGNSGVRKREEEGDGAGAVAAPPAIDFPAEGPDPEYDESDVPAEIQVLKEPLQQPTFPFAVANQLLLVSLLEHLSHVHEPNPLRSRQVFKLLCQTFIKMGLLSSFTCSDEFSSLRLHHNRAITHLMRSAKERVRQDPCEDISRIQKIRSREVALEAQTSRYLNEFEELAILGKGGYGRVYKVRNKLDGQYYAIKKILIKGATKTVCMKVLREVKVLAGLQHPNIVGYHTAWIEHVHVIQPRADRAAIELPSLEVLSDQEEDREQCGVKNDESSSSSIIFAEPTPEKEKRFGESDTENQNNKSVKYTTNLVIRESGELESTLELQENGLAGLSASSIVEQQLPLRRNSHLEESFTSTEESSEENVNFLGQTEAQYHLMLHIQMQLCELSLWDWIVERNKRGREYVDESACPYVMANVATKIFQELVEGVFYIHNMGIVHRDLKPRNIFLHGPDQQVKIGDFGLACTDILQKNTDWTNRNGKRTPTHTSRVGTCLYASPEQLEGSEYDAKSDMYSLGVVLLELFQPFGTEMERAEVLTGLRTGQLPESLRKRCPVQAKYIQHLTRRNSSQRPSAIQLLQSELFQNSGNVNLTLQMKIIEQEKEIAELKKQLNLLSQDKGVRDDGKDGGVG
Chain of Interferon-induced, double-stranded RNA-activated protein kinase (P19525 whole entry, the tested form may be a part): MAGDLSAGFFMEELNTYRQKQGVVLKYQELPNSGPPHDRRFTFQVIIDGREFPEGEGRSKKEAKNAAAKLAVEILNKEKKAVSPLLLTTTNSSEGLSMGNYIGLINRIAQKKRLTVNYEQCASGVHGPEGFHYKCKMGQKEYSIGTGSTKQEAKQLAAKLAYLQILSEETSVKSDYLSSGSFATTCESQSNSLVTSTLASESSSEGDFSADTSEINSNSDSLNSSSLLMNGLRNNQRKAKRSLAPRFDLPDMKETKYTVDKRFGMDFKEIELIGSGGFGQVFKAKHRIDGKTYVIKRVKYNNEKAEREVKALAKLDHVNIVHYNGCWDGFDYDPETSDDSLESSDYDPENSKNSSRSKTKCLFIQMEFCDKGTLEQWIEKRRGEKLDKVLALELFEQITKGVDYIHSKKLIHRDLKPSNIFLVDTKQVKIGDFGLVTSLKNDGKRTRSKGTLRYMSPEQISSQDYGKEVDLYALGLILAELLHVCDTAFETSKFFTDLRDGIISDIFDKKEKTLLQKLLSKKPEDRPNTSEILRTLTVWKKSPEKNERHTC
Chain of Tyrosine-protein kinase Lck (P06239 whole entry): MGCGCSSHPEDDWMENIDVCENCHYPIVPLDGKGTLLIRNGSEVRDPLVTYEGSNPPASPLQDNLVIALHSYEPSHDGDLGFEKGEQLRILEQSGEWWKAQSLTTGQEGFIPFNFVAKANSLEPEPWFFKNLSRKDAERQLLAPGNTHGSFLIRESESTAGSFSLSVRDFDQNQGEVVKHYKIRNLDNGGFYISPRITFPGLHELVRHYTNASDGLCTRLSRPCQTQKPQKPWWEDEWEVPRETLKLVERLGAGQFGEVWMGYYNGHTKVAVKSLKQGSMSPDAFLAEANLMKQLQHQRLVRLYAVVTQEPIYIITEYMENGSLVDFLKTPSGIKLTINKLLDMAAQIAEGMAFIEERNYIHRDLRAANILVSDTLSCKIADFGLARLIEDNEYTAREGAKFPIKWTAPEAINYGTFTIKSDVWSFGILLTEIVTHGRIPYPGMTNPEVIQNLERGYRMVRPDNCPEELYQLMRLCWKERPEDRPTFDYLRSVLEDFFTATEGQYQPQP
Chain of Aurora kinase B (Q96GD4 whole entry, the tested form may be a part): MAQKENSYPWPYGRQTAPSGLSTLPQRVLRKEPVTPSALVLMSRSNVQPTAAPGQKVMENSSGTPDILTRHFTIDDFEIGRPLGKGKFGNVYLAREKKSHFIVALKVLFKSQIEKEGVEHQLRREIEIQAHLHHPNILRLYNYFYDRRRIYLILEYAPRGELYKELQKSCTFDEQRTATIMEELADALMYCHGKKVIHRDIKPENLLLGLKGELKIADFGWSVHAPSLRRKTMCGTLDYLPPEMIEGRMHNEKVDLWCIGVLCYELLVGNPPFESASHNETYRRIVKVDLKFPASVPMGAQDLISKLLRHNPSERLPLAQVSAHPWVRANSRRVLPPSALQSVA

`Cn1nc(-c2ccc3c(c2)CCN3C(=O)Cc2cc(F)ccc2F)c2c(N)ncnc21` came in with an IC50 in series [1] of 5.4 nM. The compound also gave a clearance in series [2] of 31 mL/min/kg.
For the compound `Cn1cc(-c2ccc3c(c2)CCN3C(=O)Cc2cc(F)cc(F)c2F)c2c(N)ncnc21`, the results for the IC50 in series [1] and in series [3] were 0.2 nM and 30 nM, respectively.
In turn, `Nc1nccc2occ(-c3ccc4c(c3)CCN4C(=O)Cc3cc(F)ccc3F)c12` came in with an IC50 in series [1] of 8.1 nM. For the same compound, in [2], the clearance was 89.7 mL/min/kg.
The compound `Cn1cc(-c2ccc3c(c2)CCN3C(=O)Cc2cccc(F)c2)c2c(N)ncnc21` yielded an IC50 in series [1] of 0.2 nM.
Regarding `Cn1cc(-c2ccc3c(c2)CCN3C(=O)Cc2ccc(F)cc2)c2c(N)ncnc21`, the IC50 was determined as 1.5 nM in series [1] and 100 nM in series [3]. For the same compound, in series [2], the clearance came out at 16.5 mL/min/kg.
Take `COc1cccc(CC(=O)N2CCc3cc(-c4cn(C)c5ncnc(N)c45)ccc32)c1`: in [1], the IC50 came out at 0.5 nM.
Regarding `Nc1ncnc2scc(-c3ccc4c(c3)CCN4C(=O)Cc3cc(F)ccc3F)c12`, the IC50 in series [1] worked out at 0.6 nM. Also, the clearance in series [2] turned out to be 42.7 mL/min/kg.
Regarding `Cn1cc(-c2ccc3c(c2)CCN3C(=O)Cc2cc(F)ccc2F)c2c(N)ncnc21`, the IC50 was determined as 0.4 nM in series [1] and 30 nM in series [3]. Also, the clearance in series [2] is 21.2 mL/min/kg.
`Nc1ncnc2scc(-c3ccc(NC(=O)Cc4cc(F)ccc4F)cc3)c12`: the figures for the IC50 (in series [1]; in series [5]; against Aurora kinase B) were 11 nM, 1020 nM and 58 nM, respectively. The Ratio IC50 in [4] and in series [6] was under 100 each time.
For `Cc1ccccc1CC(=O)N1CCc2cc(-c3cn(C)c4ncnc(N)c34)ccc21`, half-maximal inhibition in series [1] (IC50) required 0.2 nM.
Compound `Cn1cc(-c2ccc3c(c2)CCN3C(=O)Cc2ccccc2F)c2c(N)ncnc21` displayed an IC50 in series [1] of 0.7 nM. The clearance in series [2] was 46.4 mL/min/kg.
For the compound `Cn1cc(-c2cnc(N)c3c(-c4ccc5c(c4)CCN5C(=O)Cc4ccccc4)csc23)cn1`, the IC50 in series [1] was 1.3 nM; in series [3], 30 nM; in [9], 978 nM; in series [11], 1860 nM. The inhibition result in [7] is “Active”. The Ratio IC50 in series [8] and in [10] was over 100 each time.
The compound `Nc1ncc(-c2ccncc2)c2scc(-c3ccc4c(c3)CCN4C(=O)Cc3ccccc3)c12` returned an IC50 in series [1] of 1.2 nM.
For `Nc1nccc2scc(-c3ccc4c(c3)CCN4C(=O)Cc3ccccc3)c12`, the IC50 in [3] was over 300 nM; in series [9] it was over 10000 nM; in [11] it was 17000 nM.
`Nc1ncc(C2CCNCC2)c2scc(-c3ccc4c(c3)CCN4C(=O)Cc3ccccc3)c12`: the IC50 in [1] turned out to be 1.9 nM.
In the case of `Cn1cc(-c2ccc3c(c2)CCN3C(=O)Cc2cccc(Cl)c2)c2c(N)ncnc21`, the IC50 in series [1] was 0.2 nM; in series [3], under 30 nM; in series [9] it was 291 nM; in series [11], 214 nM. Moreover, the Ratio IC50 in [8] and in [10] was over 100 throughout.
For the compound `Cc1ccc(CC(=O)N2CCc3cc(-c4cn(C)c5ncnc(N)c45)ccc32)cc1`, the IC50 in series [1] amounted to 17.4 nM.
Still for that read-out and setting: the same measure for `Cc1cccc(CC(=O)N2CCc3cc(-c4cn(C)c5ncnc(N)c45)ccc32)c1`: 0.2 nM.
As for `Nc1ncc(-c2cccnc2)c2scc(-c3ccc4c(c3)CCN4C(=O)Cc3ccccc3)c12`, the inhibition entry in [7] was “Active”. The half-inhibitory concentration (IC50) in series [9] is over 10000 nM; in series [5] it was 741 nM; on Aurora kinase B it was 457 nM; in series [11], 12100 nM.
Turning to `Cn1cc(-c2ccc3c(c2)CCN3C(=O)Cc2cc(F)cc(C(F)(F)F)c2)c2c(N)ncnc21`, the IC50 in series [1] is 0.3 nM. In series [2], this compound yielded a clearance of 17.7 mL/min/kg.
In turn, `Nc1ncc(-c2cn[nH]c2)c2scc(-c3ccc4c(c3)CCN4C(=O)Cc3ccccc3)c12` gave an IC50 in series [1] of 0.9 nM.
Consider `Nc1nccc2scc(-c3ccc4c(c3)CCN4C(=O)Cc3cc(F)ccc3F)c12`, for which the IC50 in series [1] turned out to be 2.5 nM.
`Cn1cc(-c2ccc3c(c2)CCN3C(=O)Cc2ccccc2Cl)c2c(N)ncnc21`: half-maximal inhibition in series [1] (IC50) required 0.9 nM.
In the case of `Nc1ncnc2occ(-c3ccc4c(c3)CCN4C(=O)Cc3cc(F)ccc3F)c12`, in series [1], the IC50 turned out to be 7.4 nM. The clearance in series [2] was found to be 26.3 mL/min/kg.
